ZTA counter: counter-screen for EBNA-1 inhibitors: inhibitors of Epstein-Barr virus ZTA; P03206; hit rate 0.15% among 320,000; ZTA-DNA binding, fluorescence polarization; AID 2234; inhibition, % at 11 µM; in the data active = inhibition above about 33%
Target sequence (P03206 whole entry, looked up): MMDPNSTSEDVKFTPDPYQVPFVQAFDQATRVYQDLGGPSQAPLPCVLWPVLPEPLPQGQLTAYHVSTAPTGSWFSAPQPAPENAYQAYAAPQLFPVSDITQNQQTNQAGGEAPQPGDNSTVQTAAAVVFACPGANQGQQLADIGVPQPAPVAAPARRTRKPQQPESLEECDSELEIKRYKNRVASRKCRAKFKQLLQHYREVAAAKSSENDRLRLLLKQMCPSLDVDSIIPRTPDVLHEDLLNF
HCV NS3 hel inh: HCV NS3 helicase inhibition. hit rate 0.56% among 290,000. inhibition, % at 10.9 µM. NS3 helicase DNA unwinding, Cy5 molecular beacon fluorescence. AID 1800;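 active = inhibition above the mean of all tested compounds plus 3 SD, set per campaign, cut at about 35% in these data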
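System: HCV NS3 helicase fragment; control set: DMSO and thioflavine S; technique: Cy5 fluorescence at 0 and 60 min, beacon hairpin quenching; reagent: beacon DNA duplex substrate plus ATP; replicates: singlicate; schedule: 1 h reaction at 25 °C, ATP-initiated; medium: MOPS buffer pH 6.5 with MgCl2, DTT, Tween20, BSA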
FGF22 binding: FGF22 (human) thermal shift binding | hit rate 1.5% among 340,000 | AID 651658 | recombinant FGF22 thermal shift, SYPRO orange fluorescence; percent of sucrose octasulfate shift, DMSO zero | Q9HCT0 | activity (Tm shift, normalised), % at 9.99 µM;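 active = mean Tm shift, scaled 0 neutral to 100 positive control, at about 1.3% or above, every replicate too, limit read from the data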
Target sequence (Q9HCT0 whole entry, looked up): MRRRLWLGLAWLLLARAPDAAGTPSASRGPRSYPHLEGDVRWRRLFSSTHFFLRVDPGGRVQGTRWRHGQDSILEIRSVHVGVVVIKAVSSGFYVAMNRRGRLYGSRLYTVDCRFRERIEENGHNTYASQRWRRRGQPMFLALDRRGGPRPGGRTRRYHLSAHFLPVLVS
EBNA-1 inhibitor: blocks EBNA-1 binding to DNA. EBNA-1 DNA binding, fluorescence polarization. inhibition, % at 14.8 µM. hit rate 0.34% among 300,000. AID 1950; in the data active = inhibition above about 28%
DNA FID counter: fluorescent intercalator displacement, NS3 helicase counter-screen; DNA fluorescent intercalator displacement, fluorescence; inhibition, % at 7.9 µM; hit rate 0.17% among 290,000; AID 1845; in the data active = inhibition above about 37%;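 note: higher means more ethidium bromide displaced from hairpin DNA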
NR3A LBD binder: modulates the human NR3A ligand-binding domain; NR3A LBD differential scanning fluorimetry, Tm shift; 0% = protein alone, 100% = glycine-bound protein; Tm shift relative to glycine control, % at 25 µM; hit rate 2.5% among 340,000; AID 1259313;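 active = melting temperature shift of at least 10% of the positive control shift, at one fixed dose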
Numbers stand for hits; 0 = inactive; - = not tested or not shown. Sampled rows, rich in hits. Any-hit rate of the full collection: about 3.6%.

SMILES	ZTA counter	HCV NS3 hel inh	FGF22 binding	EBNA-1 inhibitor	DNA FID counter	NR3A LBD binder
COc1ccccc1-c1nc(C#N)c(NCCCn2ccnc2)o1	0	0	0	0	0	0
CCOC(=O)C1CCN(C(=O)COc2ccc([N+](=O)[O-])cc2)CC1	0	0	43	0	0	0
COc1cccc(-n2nc(C(N)=O)c(O)cc2=O)c1	0	0	43.4	0	0	0
CC(=O)Nc1ccc(C(=O)Nc2ccc(S(=O)(=O)Nc3nccc(C)n3)cc2)cc1	0	0	0	0	0	0
C/C(=N\Nc1cccc([N+](=O)[O-])c1)c1ccccc1O	0	0	0	0	0	31
CC(C)(C)c1ccc(C(=O)NC(=S)Nc2sc3c(c2C#N)CCC3)cc1	0	0	-	0	0	0
N#C[C@H]1[C@@H](c2ccccc2-c2ccccc2)[C@@H](CO)N1C(=O)NC1CCCC1	-	-	0	-	-	-
Cc1ccc(S(=O)(=O)N2CCN(C(=O)c3cccs3)CC2)c(C)c1	0	0	-	0	0	0
CCNC1(C#N)CCN(Cc2ccccc2)CC1	-	-	0	-	-	0
CN(C)c1ccc(/C=N/NC(=O)CCc2c[nH]c3ccccc23)cc1	0	0	43.9	0	0	16.0
O=C(/C=C/c1ccccc1)N1CCN(c2ccc([N+](=O)[O-])c(N3CCOCC3)c2)CC1	0	0	-	0	0	20
Cc1ccccc1N1CCN(C2CCCN(C(=O)c3ccc(Cl)s3)C2)CC1 (stereo unspecified)	-	0	0	-	0	11
C[C@H]1CN([C@@H](C)CO)C(=O)c2cc(NC(=O)Nc3ccc(C(F)(F)F)cc3)ccc2O[C@@H]1CN(C)C(=O)Nc1cccc2ccccc12	-	-	0	-	-	-
O=C(C[C@H]1CC[C@@H]2[C@H](COC[C@@H](O)CN2C(=O)Nc2ccc(F)cc2)O1)NCCc1ccccc1	-	-	0	-	-	-
CC(=O)Nc1ccc(NC(=O)C(C)OC(=O)CN(C)S(=O)(=O)c2ccc(Cl)cc2)cc1 (stereo unspecified)	0	0	-	0	0	15
N#Cc1nc(-c2ccc(OCc3ccc(Cl)cc3)cc2)oc1NCCCn1ccnc1	0	0	-	0	0	17
CC(C)(C)OC(=O)NCCOCCOCCNc1ncnc2ccc(Br)cc12	-	-	0	-	-	-
CC(C)NC1(C#N)CCN(Cc2ccccc2)CC1	-	-	43	-	-	0
CC(=O)Nc1ccc(Nc2cc(C)nc3c(-c4ccccc4)c(C)nn23)cc1	0	0	-	0	0	0
Oc1cccc(-c2nc3c4c(ncn3n2)-c2ccccc2CC42CCCC2)c1	0	0	0	0	0	37
O=C(C[C@H]1CC[C@@H](NC(=O)Nc2cc(F)ccc2F)[C@H](CO)O1)NCc1ccncn1	-	-	0	-	-	-
COc1ccc(C(=O)Nc2ccc3c(c2)C(=O)N(C)C[C@H](OC)[C@@H](C)CN(C(C)=O)[C@H](C)CO3)cc1	-	-	0	-	-	-
Cc1noc(C)c1C(=O)OCC(=O)c1c[nH]c2ccccc12	0	0	-	0	0	0
O=c1oc2cc(O)ccc2cc1-c1nc2c(s1)CCc1ccccc1-2	0	0	-	0	0	565
CNS(=O)(=O)c1ccc(NC(=O)c2cnn3c(C(F)F)cc(-c4ccccc4)nc23)cc1	0	0	43	0	0	0
SMILES	ZTA counter	HCV NS3 hel inh	FGF22 binding	EBNA-1 inhibitor	DNA FID counter	NR3A LBD binder
Cc1nc2ccc(S(=O)(=O)N(C)CC(=O)Nc3ccccc3F)cc2s1	0	0	44	0	0	0
O=C(O)c1ccccc1-c1ccccc1C(=O)Nc1ccc(F)cc1	0	0	0	0	0	0
CCc1cccc2c(C(=O)C(F)(F)F)cn(CC(=O)N3CCOCC3)c12	0	0	43.0	0	0	0
CCOC(=O)Cc1cc(=O)[nH]n(-c2ccccc2)c1=O	-	-	44	-	-	0
CCc1cc(C(=O)OC)c(NC(=O)CCC(=O)O)s1	0	0	-	0	0	0
CC(C)Oc1ccc(C(=O)Nc2ccc(C(F)(F)F)n(C)c2=O)cc1	0	0	44	0	0	0
